Apaf1 activ: activators of human Apaf-1 apoptosome, primary screen, biochemical, DEVD-Rh110 fluorescence, uHTS; Apaf-1 apoptosome caspase-3 activation; stronger effect = lower value; activity change, negative = activation, % at 20 µM; 0.31% of 330,000 active; AID 489031, 2010;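 active means activity change at or below -40% at 20 µM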
Target sequence (O14727 whole entry, looked up): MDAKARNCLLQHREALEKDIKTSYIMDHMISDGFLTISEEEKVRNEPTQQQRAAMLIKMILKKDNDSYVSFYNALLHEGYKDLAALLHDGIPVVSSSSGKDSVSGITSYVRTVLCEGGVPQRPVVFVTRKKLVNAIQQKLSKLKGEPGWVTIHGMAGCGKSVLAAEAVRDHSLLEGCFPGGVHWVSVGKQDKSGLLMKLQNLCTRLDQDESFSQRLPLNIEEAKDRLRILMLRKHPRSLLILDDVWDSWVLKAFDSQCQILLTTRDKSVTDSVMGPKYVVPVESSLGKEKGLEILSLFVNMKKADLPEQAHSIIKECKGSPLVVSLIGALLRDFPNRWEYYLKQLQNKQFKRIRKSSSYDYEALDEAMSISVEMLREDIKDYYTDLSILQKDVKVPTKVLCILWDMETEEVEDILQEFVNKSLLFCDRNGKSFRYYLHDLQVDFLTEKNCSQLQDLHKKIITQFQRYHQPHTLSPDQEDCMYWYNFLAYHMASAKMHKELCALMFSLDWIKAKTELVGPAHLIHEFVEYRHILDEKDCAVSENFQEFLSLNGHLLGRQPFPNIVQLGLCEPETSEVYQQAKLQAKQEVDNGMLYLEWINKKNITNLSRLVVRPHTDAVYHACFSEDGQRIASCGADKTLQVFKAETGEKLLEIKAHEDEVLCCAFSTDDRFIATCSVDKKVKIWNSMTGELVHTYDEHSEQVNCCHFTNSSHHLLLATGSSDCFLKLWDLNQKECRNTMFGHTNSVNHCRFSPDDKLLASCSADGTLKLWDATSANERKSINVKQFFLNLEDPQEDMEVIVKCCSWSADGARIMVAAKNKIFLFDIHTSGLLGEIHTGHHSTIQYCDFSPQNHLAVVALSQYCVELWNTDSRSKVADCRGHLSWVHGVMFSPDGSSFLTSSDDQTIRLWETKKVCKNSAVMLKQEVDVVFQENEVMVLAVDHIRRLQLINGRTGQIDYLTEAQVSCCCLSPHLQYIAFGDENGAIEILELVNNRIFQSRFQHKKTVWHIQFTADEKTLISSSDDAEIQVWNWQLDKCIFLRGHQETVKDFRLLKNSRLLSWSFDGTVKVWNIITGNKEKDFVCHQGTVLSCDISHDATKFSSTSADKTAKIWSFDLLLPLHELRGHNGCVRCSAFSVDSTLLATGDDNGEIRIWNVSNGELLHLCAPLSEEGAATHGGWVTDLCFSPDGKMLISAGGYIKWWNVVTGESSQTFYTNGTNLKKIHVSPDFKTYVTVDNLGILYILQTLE
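System: Reconstituted apoptosome of Apaf-1, cytochrome c, caspase-9, procaspase-3 | Reagent: dATP, cytochrome c, and (Z-DEVD)2-Rh110 caspase-3 substrate | Times: 30 min compound preincubation and 50 min reaction, both room temperature | Detection: Caspase-3-released Rh110 fluorescence, 540 nm emission, 480 nm excitation | Measure: Caspase-3 activity via Apaf-1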
Rh110 interf act: Rh110 fluorescence interference by putative Apaf-1 activators, confirmation, artefact control for Apaf-1 activator project, biochemical, 20 µM; shares compounds with Apaf1 activ; quenched caspase reaction, Ex480/Em540; fluorescence interference (activity change), % at 20 µM, hits read low; 980 tested, under 10 active; AID 504616, 2011;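 active means mean activity change at or below -40% when tested at 20 µM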
Apaf-1 act conf: Apaf-1 activators, single-dose retest, confirmation, biochemical, fluorescence, DEVD-Rh110, 20 µM; shares compounds with Apaf1 activ; reconstituted apoptosome caspase-3 activity; stronger effect = lower value; activity change, negative = activation, % at 20 µM; 5% of 980 active;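 active means mean activity change at or below -40%, meaning activation of 40% or more, at 20 µM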
Apaf1 act interf: fluorescence interference of Apaf-1 activator hits, dose response, artefact control for Apaf-1 activator project | shares compounds with Apaf1 activ | AID 588592, 2011 | fluorescence interference counterscreen, Apaf-1 activator assay | EC50, µM | 55 tested, under 10 active; call rule not given here
* marks the source's active call; other numbers are inactive results; nt = no result shown. Not all results are given here.

SMILES	Apaf1 activ	Rh110 interf act	Apaf-1 act conf	others
Cn1ccc2cc3c(cc21)CCN3C(=O)Nc1cccnc1	66	nt	nt
O=C(NNc1cc(N2CCCC2)nc(N2CCCC2)n1)c1ccc([N+](=O)[O-])cc1	98	nt	nt
O=C(NCCCCCCNC(=O)OC1CCS(=O)(=O)C1)OC1CCS(=O)(=O)C1 (stereo unspecified)	-48*	8	4
CCCCn1c(N)c(N(CC)C(=O)CN2C(=O)NC(C)(c3ccccc3)C2=O)c(=O)[nH]c1=O (stereo unspecified)	-441*	9	11
CCN1CCN(C(=O)CN(c2cc(OC)ccc2OC)S(C)(=O)=O)CC1	-191*	3	13
CCOc1cc(CNc2ccc3cn[nH]c3c2)ccc1OC	85	nt	nt
CC(C)C[C@H]1CN=C(Nc2ccccc2)N1CC1CCC(C(C)(C)C)CC1 (stereo partly specified)	56	nt	nt
N#C/C(=C/c1cn(-c2ccccc2)nc1-c1cccc(OCc2ccc(F)cc2)c1)C(=O)NCCCn1ccnc1	44	nt	nt
CCC[C@@H](CN1CCC[C@H]1CN1C(N)=NC[C@@H]1Cc1ccccc1)N1C[C@@H]([C@H](C)CC)N(CCCC2CCCC2)C1=N	77	nt	nt
NC(=S)NNc1cccc2cccnc12	76	nt	nt
C#CCOCCOCCOCCNc1nc(N2CCN(C(=O)CCCCCCCCCCNC(=O)[C@H](CCCCN)n3cc(C[C@@H](C)CC)nn3)CC2)nc(N2CCN(C(=O)CCCCCCCCCCNC(=O)[C@@H]([C@H](C)O)n3cc(C)nn3)CC2)n1	58	nt	nt
CC(C)(C)NC(=O)[C@@H]1C[C@@H]2CCCC[C@@H]2CN1C[C@@H](O)[C@H](Cc1ccccc1)NC(=O)[C@H](CC(N)=O)NC(=O)c1ccc2ccccc2n1	35	nt	nt
CC(=O)c1ccc(OCC(O)CN2CCN(Cc3ccc4c(c3)OCO4)CC2)cc1 (stereo unspecified)	0	nt	nt
NC(=O)CSc1ncc(-c2ccc([N+](=O)[O-])cc2)[nH]1	-244*	15	8
C=CCn1c(NC(=O)c2ccccc2Cl)c(C#N)c2nc3ccccc3nc21	96	nt	nt
COc1ccc(CCN(C)C(=O)C2CC(=O)N(Cc3ccc(C)cc3)C2)cc1OC (stereo unspecified)	56	nt	nt
COc1ccc(C(=O)NCC(=O)OCc2ccc([N+](=O)[O-])cc2)cc1	-70*	12	11
COc1cccc2cc(C(=O)NCc3ccc(Cl)cc3)c(=N)oc12	42	nt	nt
Cc1ccc(NC(=O)CN(C)C(=O)c2ccc3[nH]c4c(c3c2)CC(C)CC4)cc1 (stereo unspecified)	59	nt	nt
COc1ccc(NC(=S)Nc2ccc3nsnc3c2)cc1	97	nt	nt
CC(=O)Nc1ccc(NC(=O)C2CCCN2C(=O)Nc2ccc(F)cc2)cc1 (stereo unspecified)	-208*	4	15
CCN(CC)c1ccc(NC(=O)c2cnn(CC)c2)cc1	-55*	7	11
C#CCOCCOCCOCCNc1nc(N2CCOCC2)nc(N2CCN(C(=O)CCCCCCCCCCNC(=O)[C@H]([C@@H](C)CC)n3cc(CCCCN=C(N)N)nn3)CC2)n1	60	nt	nt
CN(C)CCCN(C(=O)c1ccc(C(=O)c2ccccc2)cc1)c1nc2cc3c(cc2s1)OCO3	60	nt	nt
CC(C)(C)c1cc(C(=O)N2CCN(c3ncccn3)CC2)ccn1	-50*	5	14
SMILES	Apaf1 activ	Rh110 interf act	Apaf-1 act conf	others
CN(C)CCCN(C(=O)c1ccco1)c1nc2ccc(F)cc2s1	-99*	6	10
CCN(CC(=O)Nc1cc(S(=O)(=O)N2CCOCC2)ccc1Cl)Cc1ccccc1	42	nt	nt
Cc1ccsc1C=Nc1ccc(O)cc1	94	nt	nt
CN(CC(=O)Nc1ccc(Cl)c(C(F)(F)F)c1)C(=O)CC1Sc2ccccc2NC1=O (stereo unspecified)	51	nt	nt
O=C(c1ccccc1)c1ccc2nc(-c3ccco3)c(-c3ccco3)nc2c1	41	nt	nt
O=C1NCN(c2ccccc2)C12CCN(CCCC(c1ccc(F)cc1)c1ccc(F)cc1)CC2	55	nt	nt
COC(=O)c1cc(C)nc2c1C(=O)C(=O)C=C2N1CCOCC1	99	nt	nt
CC1CN(Cc2c(O)ccc3c2oc(=O)c2ccccc23)CC(C)O1 (stereo unspecified)	44	nt	nt
O=C(COc1ccccc1)N1CCN=C1SCc1ccc(F)cc1	56	nt	nt
O=C(c1ccc(-c2ccccc2Cl)o1)N1CCCC(C(F)(F)F)C1 (stereo unspecified)	41	nt	nt
Cc1ccsc1C(=O)OCC(=O)Nc1c(C)n(C)n(-c2ccccc2)c1=O	-77*	3	9
CCOc1ccc(Cc2nnc(SCC(=O)Nc3ccc(C(C)=O)cc3)[nH]c2=O)cc1	-416*	8	22
CC(=O)c1ccc(OCCCC(=O)N2CCN(S(=O)(=O)c3ccc(C)cc3C)CC2)cc1	40	nt	nt
